Reference: ChEMBL document CHEMBL4261499, “Chiral disubstituted piperidinyl ureas: a class of dual diacylglycerol lipase-α and ABHD6 inhibitors” (Medchemcomm, 2017)
pIC50: −log10 of the molar value. Activity calls are given as the source filed them. The calls are words filed in the database; no cut-off is given here.

Key:
[1] = target: T1, Diacylglycerol lipase-alpha (Homo sapiens, UniProt Q9Y4D2); test: Inhibition of recombinant human DAGLalpha expressed in HEK293 cells using PNP-butyrate as substrate pretreated for 20 to 30 mins followed by substrate addition measured every 60 secs for 20 mins by colorimetric method; format: cell-based
T1 sequence (Q9Y4D2 whole entry): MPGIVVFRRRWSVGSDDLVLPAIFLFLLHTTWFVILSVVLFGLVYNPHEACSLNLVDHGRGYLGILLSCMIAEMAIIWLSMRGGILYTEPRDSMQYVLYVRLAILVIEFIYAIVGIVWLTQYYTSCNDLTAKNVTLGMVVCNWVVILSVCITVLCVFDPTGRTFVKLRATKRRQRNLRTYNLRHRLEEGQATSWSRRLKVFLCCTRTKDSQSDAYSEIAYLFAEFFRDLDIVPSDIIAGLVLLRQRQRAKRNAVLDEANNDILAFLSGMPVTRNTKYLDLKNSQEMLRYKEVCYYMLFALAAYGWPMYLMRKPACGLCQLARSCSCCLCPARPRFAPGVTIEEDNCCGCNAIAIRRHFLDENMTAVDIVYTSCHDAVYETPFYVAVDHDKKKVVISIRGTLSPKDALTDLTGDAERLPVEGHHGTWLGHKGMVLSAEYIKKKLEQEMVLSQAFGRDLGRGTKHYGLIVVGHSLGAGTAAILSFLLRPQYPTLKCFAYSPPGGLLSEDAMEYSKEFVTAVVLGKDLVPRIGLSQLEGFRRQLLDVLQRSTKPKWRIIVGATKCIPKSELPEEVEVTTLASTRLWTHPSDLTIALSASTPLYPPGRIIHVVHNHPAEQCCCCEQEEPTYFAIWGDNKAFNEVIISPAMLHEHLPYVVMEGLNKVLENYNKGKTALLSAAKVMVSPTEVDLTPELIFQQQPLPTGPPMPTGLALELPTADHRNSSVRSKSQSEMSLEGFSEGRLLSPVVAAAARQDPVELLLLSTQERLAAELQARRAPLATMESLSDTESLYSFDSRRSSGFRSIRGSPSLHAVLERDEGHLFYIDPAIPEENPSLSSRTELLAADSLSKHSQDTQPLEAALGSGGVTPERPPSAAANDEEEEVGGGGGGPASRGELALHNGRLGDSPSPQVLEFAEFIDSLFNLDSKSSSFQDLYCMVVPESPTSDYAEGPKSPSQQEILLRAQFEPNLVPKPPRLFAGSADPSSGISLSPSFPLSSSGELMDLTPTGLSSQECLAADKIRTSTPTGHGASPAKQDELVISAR
How it was run: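 Membrane fraction from HEK293T cells transiently transfected with human DAGLα (PEI transfection, harvested at 72 h). Membranes used at 0.05 μg μL-1 final protein in 50 mM HEPES pH 7.2. Colorimetric readout of para-nitrophenylbutyrate hydrolysis. pIC50 ± SEM.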

[2] = target: T2, Triacylglycerol hydrolase DDHD2 (Mus musculus) (UniProt Q80Y98); test: Inhibition of MB064 labelling of DDHD2 in mouse brain homogenates at 10 uM pretreated for 30 mins followed by MB064 addition and measured after 20 mins by activity based protein profiling assay; format: tissue-based
T2 sequence (whole entry): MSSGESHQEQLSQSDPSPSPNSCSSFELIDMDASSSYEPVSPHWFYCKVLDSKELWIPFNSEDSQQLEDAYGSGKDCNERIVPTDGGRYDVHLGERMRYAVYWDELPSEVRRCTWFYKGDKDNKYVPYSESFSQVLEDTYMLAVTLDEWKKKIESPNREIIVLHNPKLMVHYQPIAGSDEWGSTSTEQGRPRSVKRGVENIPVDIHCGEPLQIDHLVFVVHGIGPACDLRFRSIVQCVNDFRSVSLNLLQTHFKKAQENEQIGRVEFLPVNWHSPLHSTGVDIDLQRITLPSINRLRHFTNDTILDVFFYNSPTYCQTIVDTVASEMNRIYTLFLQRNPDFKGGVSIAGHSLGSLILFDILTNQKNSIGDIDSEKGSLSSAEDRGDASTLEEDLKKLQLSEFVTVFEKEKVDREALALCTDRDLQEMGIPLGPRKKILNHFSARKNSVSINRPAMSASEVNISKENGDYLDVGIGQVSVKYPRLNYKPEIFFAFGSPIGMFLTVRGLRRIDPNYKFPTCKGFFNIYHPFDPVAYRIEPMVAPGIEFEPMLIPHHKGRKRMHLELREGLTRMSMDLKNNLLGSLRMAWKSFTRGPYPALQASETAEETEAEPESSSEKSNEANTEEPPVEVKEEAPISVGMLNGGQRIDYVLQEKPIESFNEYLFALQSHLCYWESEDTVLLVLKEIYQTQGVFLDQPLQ
How it was run: (§1)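 Mouse brain membrane proteome preincubated 30 min with inhibitor (10 μM), then labelled with MB064 probe (0.25 μM, 20 min). Readout by gel-based competitive ABPP. Band intensities corrected for protein loading per lane from Coomassie staining. Means ± SEM, n = 3.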

[3] = target: T3, Monoglyceride lipase (Mus musculus) (UniProt O35678); test: Inhibition of FP-TAMRA labelling of MAGL in mouse brain homogenates at 10 uM pretreated for 30 mins followed by FP-TAMRA addition and measured after 20 mins by activity based protein profiling assay; format: tissue-based
T3 sequence (whole entry): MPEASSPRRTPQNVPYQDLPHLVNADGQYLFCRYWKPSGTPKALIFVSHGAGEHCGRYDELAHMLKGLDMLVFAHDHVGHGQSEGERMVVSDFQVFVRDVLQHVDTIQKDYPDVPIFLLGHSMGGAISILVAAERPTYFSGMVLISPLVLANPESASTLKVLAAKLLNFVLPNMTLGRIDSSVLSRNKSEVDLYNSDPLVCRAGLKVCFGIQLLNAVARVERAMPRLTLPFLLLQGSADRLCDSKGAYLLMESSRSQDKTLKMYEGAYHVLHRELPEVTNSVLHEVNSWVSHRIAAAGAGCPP
How it was run: (§2)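 Mouse brain membrane proteome (2 mg mL-1) preincubated 30 min at r.t. with inhibitor (10 μM) or DMSO vehicle, then labelled with TAMRA-FP, 500 nM final, 20 min at r.t. Reaction quenched with Laemmli sample buffer. Readout by gel-based competitive ABPP with Coomassie staining as loading control.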

Mus musculus [4] = species: Mus musculus; test: Inhibition of FP-TAMRA labelling of KIAA1363 in mouse brain homogenates at 10 uM pretreated for 30 mins followed by FP-TAMRA addition and measured after 20 mins by activity based protein profiling assay; format: tissue-based; how it was run: as §2
Mus musculus [5] = species: Mus musculus; test: Inhibition of MB064 labelling of ABHD16A in mouse brain homogenates at 10 uM pretreated for 30 mins followed by MB064 addition and measured after 20 mins by activity based protein profiling assay; format: tissue-based; how it was run: as §1

pIC50 [1] | inhibition [2] | inhibition [3] | SMILES | inhibition (Mus musculus [4]) | inhibition (Mus musculus [5])
7.60 | Active | – | O=C(N1CCC=C[C@@H]1COCc1ccccc1)n1cc(-c2ccc(-c3ccccc3)cc2)nn1 | – | –
7.80 | Active | Active | O=C(N1CCC=C[C@@H]1COCc1ccccc1)n1cc(-c2ccc([N+](=O)[O-])cc2)nn1 | Active | Active
7.60 | Active | – | O=C(N1CCC=C[C@@H]1COCc1ccccc1)n1cc(-c2ccc(Oc3ccccc3)cc2)nn1 | – | –
7.50 | Active | Active | O=C(N1C[C@@H](O)C=C[C@@H]1COCc1ccccc1)n1cc(-c2ccc(-c3ccccc3)cc2)nn1 | Active | Active
6.80 | Active | Active | O=C(N1CCC=C[C@@H]1COCc1ccccc1)n1cc(-c2ccccc2)nn1 | Active | Active
7.10 | Active | – | O=C(N1CCCC[C@@H]1COCc1ccccc1)n1cc(-c2ccc(-c3ccccc3)cc2)nn1 | – | –
7.80 | Active | – | O=C(N1CCC=C[C@@H]1COCc1ccccc1)n1cc(-c2ccc(Br)cc2)nn1 | – | –
